Four molecules from ChEMBL document CHEMBL1158125, “seco-Cycloartane triterpenes from Gardenia aubryi” (J Nat Prod, 2006) can be followed below.

Assay type in all cases: functional, cell-based
Experiment [1] concerns MCF7. As to the kind of experiment: Cytotoxicity against human MCF7 cells after 48 hrs by MTT assay. Particulars: MCF7, 48 h. The essentials: (§1)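 Cells grown in DMEM with penicillin (100 U/mL), streptomycin (100 μg/mL) and 10% FBS at 37 °C, 5% CO2, and seeded at 5000 cells/well. After 24 h, compounds were added diluted in DMSO and left for 48 h. Medium was then replaced with MTT (1 mg/mL final, serum-free phenol-red-free RPMI) for 4 h. Formazan was dissolved in isopropanol and read at 550 nm (reference 690 nm). IC50 reported.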

The test system of experiment [2] is PC-3. As to the kind of experiment: Cytotoxicity against human PC-3 cells after 48 hrs by MTT assay. The note with it: PC-3, 48 h. The essentials: as §1
Background: Tetrazolium dyes change colour on reduction, which living cells bring about.

In experiment [3] the test system is MDA-MB-231. As to the kind of experiment: Cytotoxicity against human MDA-MB-231 cells after 48 hrs by MTT assay. Particulars: MDA-MB-231, 48 h. The method in brief: as §1
Experiment [4] deals with HeLa. As to the kind of experiment: Cytotoxicity against human HeLa cells after 48 hrs by MTT assay. The essentials: as §1

Where a name gives a salt, the structure may show the parent alone.

For `COc1cccc2c1C(=O)c1c(O)c3c(c(O)c1C2=O)C[C@@](O)(C(C)=O)C[C@@H]3O[C@H]1C[C@H](N)[C@H](O)[C@H](C)O1` [DAUNORUBICIN HYDROCHLORIDE], the IC50 in experiment [1] came to 0.22 µM; in experiment [2], 0.44 µM; in experiment [3] it was 0.25 µM; in experiment [4] it was 0.32 µM.
For `C=C(CO)[C@@H]1CC[C@H]2[C@]3(CC[C@]4(C)[C@@H]([C@H](C)CCC=C(C)C)CC[C@@]24C)C[C@]13CCC(=O)O` [SECAUBRYENOL], the IC50 in experiment [1], in experiment [2], in experiment [3] and in experiment [4] was above 100 µM in each case.
With `C=C1C(=O)O[C@@H]2C[C@@H]3[C@]4(CC[C@]5(C)[C@@H]([C@H](C)CC(=O)C=C(C)C)CC[C@@]35C)C[C@]4(CCC(=O)OC)[C@H]12` [SECAUBRYOLIDE], the IC50 in experiment [1] is 52 µM; in experiment [2], 35 µM; in experiment [3], 21 µM; in experiment [4], 40 µM.
On the same counts, the results for `C=C(CO)[C@@H]1CC[C@H]2[C@]3(CC[C@]4(C)[C@@H]([C@H](C)CC[C@@H](O)C(C)(C)O)CC[C@@]24C)C[C@]13CCC(=O)O` [SECAUBRYTRIOL] are above 100 µM, above 100 µM, above 100 µM and above 100 µM.

For orientation: IC50 means the midpoint of a concentration-inhibition curve. Low values mean inhibition by little substance, high ones a need for much substance.
